Laboratory results as given in ChEMBL document CHEMBL1122172, “Syntheses and diuretic activity of 1,2-dihydro-2-(3-pyridyl)-3H-pyrido[2,3-d]pyrimidin-4-one and related compounds” (1982).
Several values for one entry are separate records, joined by “and”; a condition that tells them apart may be missing. Equal entries are not always repeated.

How the values were obtained:
Assay type in all cases: functional, Urine
[1] = test system: Rattus norvegicus; assay: Total K+ milliequivalents excretion in diuretic test at the dose of 50 mg/kg
[2] = test system: Rattus norvegicus; assay: Diuretic activity by measuring the urinary output at the dose of 50 mg/kg
Outline: (§1)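 Groups of eight male Sprague–Dawley-derived rats, fasted 18 h with water ad libitum, received oral doses by dosing needle in 5% acacia–isotonic saline; the vehicle served as control. Rats were placed in metabolism cages with no food or water, and urine was collected for 5 h. Bladders were then emptied by pulling at the tail base (modified Lipschitz method).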

[3] = test system: Rattus norvegicus; assay: Total Cl- milliequivalents excretion in diuretic test at the dose of 50 mg/kg
[4] = test system: Rattus norvegicus; assay: Total Na+ milliequivalents excretion in diuretic test at the dose of 50 mg/kg
[5] = test system: Rattus norvegicus; assay: Diuretic activity by measuring the urinary output at the dose of 25 mg/kg
Outline: (§2)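 Male Sprague–Dawley rats (195–225 g) were fasted and deprived of water for 18 h. The compound was given orally, dissolved in 25 mL/kg saline; controls got saline alone. Groups of eight were housed as pairs in metabolism cages. Urine volume was read at 2 and 5 h, with total Na+, Cl− and K+ mequiv excreted. Values are mean ± SEM, N = 8.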

[6] = test system: Rattus norvegicus; assay: Diuretic activity by measuring the urinary output at the dose of 400 mg/kg; outline: as §1
[7] = test system: Rattus norvegicus; assay: Diuretic activity by measuring the urinary output at the dose of 100 mg/kg; outline: as §1
[8] = test system: Rattus norvegicus; assay: Total Cl- milliequivalents excretion in diuretic test at the dose of 25 mg/kg; outline: as §2
[9] = test system: Rattus norvegicus; assay: Total K+ milliequivalents excretion in diuretic test at the dose of 25 mg/kg; outline: as §2
[10] = test system: Rattus norvegicus; assay: Total Na+ milliequivalents excretion in diuretic test at the dose of 25 mg/kg; outline: as §2
[11] = test system: Rattus norvegicus; assay: Total Na+ milliequivalents excretion in diuretic test at the dose of 150 mg/kg
[12] = test system: Rattus norvegicus; assay: Total K+ milliequivalents excretion in diuretic test at the dose of 150 mg/kg
[13] = test system: Rattus norvegicus; assay: Total Cl- milliequivalents excretion in diuretic test at the dose of 150 mg/kg
[14] = test system: Rattus norvegicus; assay: Diuretic activity by measuring the urinary output at the dose of 150 mg/kg; outline: as §1
[15] = test system: Rattus norvegicus; assay: Total Na+ milliequivalents excretion in diuretic test at the dose of 75 mg/kg
[16] = test system: Rattus norvegicus; assay: Total Cl- milliequivalents excretion in diuretic test at the dose of 75 mg/kg
[17] = test system: Rattus norvegicus; assay: Total K+ milliequivalents excretion in diuretic test at the dose of 75 mg/kg
[18] = test system: Rattus norvegicus; assay: Diuretic activity by measuring the urinary output at the dose of 75 mg/kg; outline: as §1
[19] = test system: Rattus norvegicus; assay: Diuretic activity by measuring the urinary output after 2 hr at the dose of 25 mg/kg
Outline: (§3)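 Male Sprague–Dawley rats (195–225 g) were fasted and deprived of water for 18 h, then dosed orally with compound dissolved in 25 mL/kg saline. Controls got 25 mL/kg saline alone. Groups of eight were used, housed two rats per metabolism cage right after dosing. Urine volume was collected at 2 h and 5 h after dosing. Values are mean ± SEM per cage pair, N = 8.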

[20] = test system: Rattus norvegicus; assay: Diuretic activity by measuring the urinary output after 5 hr at the dose of 25 mg/kg; outline: as §3
[21] = test system: Rattus norvegicus; assay: Diuretic activity by measuring the urinary output at the dose of 40 mg/kg; outline: as §1
[22] = test system: Rattus norvegicus; assay: Diuretic activity by measuring the urinary output at the dose of 20 mg/kg; outline: as §1

SMILES | Control [5] [%] | Control [6] [%] | Control [7] [%] | Excretion [8] [m equiv] | Excretion [9] [m equiv] | Excretion [10] [m equiv] | Excretion [16] [m equiv] | Control [18] [%] | also measured
Nc1ccc(C2NC(=O)c3cccnc3N2)cc1 (stereo unspecified) | – | – | – | – | – | – | – | – | Excretion [1]: 0.5 m equiv; Control [2]: 128%; Excretion [3]: 1.5 m equiv; Excretion [4]: 1.5 m equiv
Oc1nc(-c2ccco2)nc2ncccc12 | 167 | 36 | 212 | – | – | – | – | – | –
O=C1NC(c2cccnc2)Nc2ccccc21 (stereo unspecified) | 96 | – | – | 1.1 | 0.4 | 1 | – | – | –
O=C1NC(c2cc(Br)co2)Nc2ncccc21 (stereo unspecified) | 101 | 110 | 94 | – | – | – | – | – | –
CC1(C(=O)NCc2cccnc2)NC(=O)c2ccccc2N1 (stereo unspecified) | – | – | – | – | – | – | – | – | Excretion [11]: 1.4 m equiv; Excretion [12]: 0.5 m equiv; Excretion [13]: 1.5 m equiv; Control [14]: 120%
O=C1NC(c2cccnc2)Nc2nccnc21 (stereo unspecified) | – | – | – | – | – | – | 1.2 | 97 | Excretion [15]: 1.2 m equiv; Excretion [17]: 0.4 m equiv
CN1C(=O)c2cccnc2NC1c1ccco1 (stereo unspecified) | 209 | 95 | 233 | 1.8 | 0.8 | 1.8 | – | – | Excretion [19]: 4.6 mL; Excretion [20]: 12.2 mL
O=C1NC(c2ccc([N+](=O)[O-])cc2)Nc2ncccc21 (stereo unspecified) | 110 | – | – | 1.3 | 0.4 | 1.2 | 1.7 | 115 | Excretion ([15]; 75 mg/kg): 1.5 m equiv and 0.6 m equiv
CN1C(=O)c2cccnc2NC1c1cccnc1 (stereo unspecified) | – | – | – | – | – | – | 1.7 | 149 | –
NS(=O)(=O)c1cc(C(=O)O)c(NCc2ccco2)cc1Cl [FUROSEMIDE] | – | – | – | – | – | – | – | – | Control [21]: 517%; Control [22]: 444%
